Consider one sequence from article PMC4800337 (Kidney international, 2016).

Where no end group is shown, it is not given here.

Series [1] deals with human CD36 (CD36-overexpressing HeLa cells) (Homo sapiens, UniProt P16671). As to the kind of experiment: Competition with Alexa-Fluor-488 oxLDL uptake in CD36-overexpressing HeLa cells. The class given is cell-based.
Series [2] is described as follows: Liver toxicity by serum transaminases in 5/6Nx+AngII mice. Conditions: mice 5/6Nx+AngII treated with 5A 5 mg/kg/day, 4 weeks. Type of series: in vivo, mouse. The method in brief:
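C57BL/6 mice underwent 5/6 nephrectomy: left kidney resection at week −1, then right nephrectomy at week 0. Animals were kept if the resected-to-removed kidney weight ratio was 0.5–0.65. Buprenorphine was given at 0.1 mg/kg after surgery and 0.05 mg/kg at 18 h. Val5-AngII (0.75 µg/kg/min, in sterile water) and 5A (5 mg/kg/day) were infused by separate subcutaneous osmotic mini-pumps placed at right nephrectomy.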

Sequence of human CD36 (CD36-overexpressing HeLa cells) (P16671 whole entry): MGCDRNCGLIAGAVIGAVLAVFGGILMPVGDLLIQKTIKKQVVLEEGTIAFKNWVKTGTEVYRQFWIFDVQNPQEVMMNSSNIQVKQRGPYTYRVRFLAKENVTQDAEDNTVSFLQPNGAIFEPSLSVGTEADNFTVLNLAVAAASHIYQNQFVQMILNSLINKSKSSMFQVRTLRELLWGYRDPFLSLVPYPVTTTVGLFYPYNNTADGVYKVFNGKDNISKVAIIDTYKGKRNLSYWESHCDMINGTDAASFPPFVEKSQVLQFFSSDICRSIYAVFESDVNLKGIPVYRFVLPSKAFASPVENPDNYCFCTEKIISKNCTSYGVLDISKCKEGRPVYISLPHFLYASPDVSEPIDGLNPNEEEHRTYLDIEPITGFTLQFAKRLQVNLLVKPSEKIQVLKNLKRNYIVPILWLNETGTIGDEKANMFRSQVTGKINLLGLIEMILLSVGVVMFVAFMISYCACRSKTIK

For “DWLKAFYDKVAEKLKEAFPDWAKAAYDKAAEKAKEAA [5A]”, in series [1], the IC50 (usually the concentration at which inhibition is half-maximal) was found to be 7.5 µM and the Ki (usually the equilibrium dissociation constant of an inhibitor or competing ligand from its target) was determined as 1.45 µM. Moreover, in series [2], the “Liver toxicity, serum transaminases” value was “did not have liver toxicity”.
